Data as given in PubChem BioAssay.
The source made the active and inactive calls.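 The calls were made as follows, unless noted: active = viability at or under a set limit in both replicates, limit being median viability minus 3 SD (cut at about 48% in these data, passing the limit was not always enough); inconclusive = at or under the limit in just one replicate; inactive = at or above the limit in both replicates.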 Peptide text beside a SMILES is read from it. * marks the point of attachment. Boc = CC(C)(C)OC(=O)*

Experiments:
[1] = reduced viability of SK-BR-3 breast cancer cells – cell-based, 24 h, human, pilot screen (AID 572;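 active = viability at or below 10% of carrier control in both of two separate runs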;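 also: compound exposure lasted between 18 and 24 h rather than exactly 24 h; 100% = carrier-treated control wells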); settings: SK-BR-3 viability, CellTiter-Glo luminescence, at 10 µM, stronger effect = lower value
[2] = HUVEC growth inhibition – cell-based, human, primary screen (AID 575;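 active = viability at or below 30% in both replicate assays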;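 also: 100% = median of untreated cell wells with 0.1% DMSO on each plate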); settings: HUVEC proliferation, CellTiter-Glo luminescence, 72 h; at 10 µM; stronger effect = lower value
Summary of the method: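 Test system – primary HUVEC, no more than 12 passages · Dosing – one dose, 10 µM final, 0.1% DMSO · Times – 72 h treatment at 37 °C · Measured by – ATP-based CellTiter-Glo luminescent read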

[3] = H69AR cell proliferation blockers – human, duplicate replicates, primary screen (AID 580); settings: H69AR lung tumor cells viability, ATP luminescence, 72 h; at 10 µM; stronger effect = lower value;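 also: 100% = mean luminescence of untreated wells and 0% = no signal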
[4] = MRP1 drug-resistance reversers in H69AR cells – cell-based, doxorubicin co-treatment, pilot screen (AID 601;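 active = viability loss from added drug above about 55%, and viability with drug at most 40%, in both replicates, limit read from the data, passing the limit was not always enough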); settings: CellTiter-Glo, 72 h, at 10 µM; for differential viability (reversal): stronger effect = higher value
[5] = yeast transport mutant growth inhibition pilot in 384-well plates, post-Golgi transport modulator project (AID 636; in the data active = inhibition above about 31%); settings: absorbance 615 nm, about 18 h, stronger effect = higher value
[6] = growth suppression of yeast trafficking mutant, preliminary HTS, modulators of trafficking downstream of Golgi apparatus project, 1536-format plate, OD 615 nm (AID 637; in the data active = inhibition above about 30%); settings: yeast transport mutant growth, absorbance 615 nm, 18 h; stronger effect = higher value
[7] = H69AR cells + 2 uM doxorubicin, measured here: viability with 2 uM doxorubicin, stronger effect = lower value
[8] = H69AR cells, compound alone cytotoxicity

SMILES | viability [1] | viability [2] | viability [3] | differential viability (reversal) ([4]; H69AR cells + 2 uM doxorubicin) | viability [4, 7] [%] | viability [4, 8] [%] | inhibition [5] | inhibition [6]
Cc1cccc(NC(=O)C2CCCN(C(=O)Nc3ccccc3)C2)c1C (stereo not drawn) | 88% (inactive) | 102% (inactive) | 96.2% (inactive) | 5.37% (inactive) | 90.8 | 96.2 | -1.04% (inactive) | 3.11% (inactive)
O=C(c1ccco1)N1CCN(CCCCN2C(=O)c3ccccc3C2=O)CC1 | 102% (inactive) | 90.5% (inactive) | 79.9% (inactive) | -12.3% (inactive) | 92.2 | 79.9 | -1.04% (inactive) | 0.32% (inactive)
Cc1c(C(=O)NCc2ccccn2)sc2nc(-c3ccc(F)cc3)cn12 | 119% (inactive) | 89.4% (inactive) | 95.4% (inactive) | 13.1% (inactive) | 82.3 | 95.4 | -3.12% (inactive) | 3.77% (inactive)
Nc1ncnc2c1ncn2[C@@H]1O[C@H](CO)[C@@H](O)[C@H]1O | 105% (inactive) | 93.9% (inactive) | 113% (inactive) | 25.9% (inactive) | 87 | 113 | -2.47% (inactive) | 0.33% (inactive)
Cn1c(=O)[nH]c(=O)c2c1nc(N1CCc3ccccc3C1)n2CCSc1nc2ccccc2s1 | 72% (inactive) | 79.5% (inactive) | 75.2% (inactive) | 1.51% (inactive) | 73.7 | 75.2 | -5.48% (inactive) | 2.9% (inactive)
CCOC(=O)c1cc2sc(C)cc2n1CC(=O)Nc1cccc(C)c1C | 90% (inactive) | 99.2% (inactive) | 91.2% (inactive) | -3.05% (inactive) | 94.2 | 91.2 | -5.81% (inactive) | -5.82% (inactive)
O=C(Nc1ccon1)c1cc(-c2ccccc2)nc2ccccc12 | 91% (inactive) | 104% (inactive) | 96.2% (inactive) | -3.19% (inactive) | 99.4 | 96.2 | -5.95% (inactive) | -3.27% (inactive)
COC(=O)c1ccccc1NC(=O)COc1ccc(S(=O)(=O)N2CCCC2)cc1C | 90% (inactive) | 87.1% (inactive) | 74.4% (inactive) | 8.04% (inactive) | 66.4 | 74.4 | -3.03% (inactive) | 3.83% (inactive)
CC(CCc1ccccc1)NC(=O)CSc1nc(N)cc(N)n1 (stereo not drawn) | 114% (inactive) | 96.6% (inactive) | 94.7% (inactive) | 4.75% (inactive) | 90 | 94.7 | -0.68% (inactive) | -1.45% (inactive)
C=CCSc1nnc(-c2ccc(Cl)cc2Cl)o1 | 96% (inactive) | 107% (inactive) | 87.9% (inactive) | 19.9% (inactive) | 67.9 | 87.9 | -5.47% (inactive) | 0.73% (inactive)
c1n[nH]c(SCCCCSc2ncn[nH]2)n1 | 101% (inactive) | 108% (inactive) | 108% (inactive) | 13.8% (inactive) | 93.9 | 108 | -6.71% (inactive) | 2.91% (inactive)
COc1ccc(-c2nnn(CC(=O)c3ccc4c(c3)OCCO4)n2)cc1OC | 92% (inactive) | 73.8% (inactive) | 81.5% (inactive) | 7.78% (inactive) | 73.7 | 81.5 | -7.26% (inactive) | 0% (inactive)
CS(=O)(=O)N(Cc1ccccc1)c1ccc(C(=O)N2CCOCC2)cc1 | 95% (inactive) | 105% (inactive) | 97.7% (inactive) | 6.74% (inactive) | 91 | 97.7 | -2.86% (inactive) | -5.57% (inactive)
C=CCn1c(SCC(=O)c2ccccc2)nnc1-c1ccc2c(c1)OCO2 | 97% (inactive) | 107% (inactive) | 100% (inactive) | -2.68% (inactive) | 103 | 100 | -1.78% (inactive) | -3.06% (inactive)
CCOC(=O)N1CCC(NC(=O)Cn2ncc3c4ccccc4n(C)c3c2=O)CC1 | 114% (inactive) | 116% (inactive) | 97.5% (inactive) | -7.6% (inactive) | 105 | 97.5 | -7.43% (inactive) | -3.27% (inactive)
CC(C)OC(=O)c1cc(NC(=O)C2C3CCC(O3)C2C(=O)O)cc(C(=O)OC(C)C)c1 (stereo not drawn) | 106% (inactive) | 88.1% (inactive) | 92.9% (inactive) | 3.01% (inactive) | 89.9 | 92.9 | -7.81% (inactive) | -1.09% (inactive)
O=C(NCCCN1CCN(c2cccc(Cl)c2)CC1)c1ccc(N2CCCC2=O)cc1 | 69% (inactive) | 76.1% (inactive) | 89.1% (inactive) | -5.41% (inactive) | 94.5 | 89.1 | -1.1% (inactive) | 4.91% (inactive)
COc1cc(C(=O)N2CCCC(c3nc(-c4cccs4)no3)C2)cc(OC)c1OC (stereo not drawn) | 90.5% (inactive) | 94.2% (inactive) | 89.7% (inactive) | 20.3% (inactive) | 69.4 | 89.7 | -1.05% (inactive) | 16% (inactive)

SMILES | viability [1] | viability [2] | viability [3] | differential viability (reversal) ([4]; H69AR cells + 2 uM doxorubicin) | viability [4, 7] [%] | viability [4, 8] [%] | inhibition [5] | inhibition [6]
O=C(CN1CCC(n2nnc3ccccc32)CC1)Nc1ccc2c(c1)CCC2 | 64% (inactive) | 92% (inactive) | 89.3% (inactive) | 1.24% (inactive) | 88.1 | 89.3 | -8.63% (inactive) | 2% (inactive)
O=C(Nc1cccnc1)Nc1ccc(F)c(Cl)c1 | 82% (inactive) | 86.6% (inactive) | 105% (inactive) | 4.77% (inactive) | 100 | 105 | -2.19% (inactive) | 12% (inactive)
O=C(NCCCN1CCCC1=O)C1CCN(S(=O)(=O)N2CCOCC2)CC1 | 90% (inactive) | 118% (inactive) | 100% (inactive) | 5.27% (inactive) | 94.8 | 100 | 5.41% (inactive) | -1.45% (inactive)
CC(c1ccco1)N(Cc1ccco1)C(=O)Nc1ccccc1 (stereo not drawn) | 108% (inactive) | 76.3% (inactive) | 91.2% (inactive) | 23.7% (inactive) | 67.6 | 91.2 | 1.69% (inactive) | 6.72% (inactive)
CCN(CC)CCOC(=O)c1ccc(NC(=O)COc2cc(=O)n(CC)c3ccccc23)cc1 | 103% (inactive) | 98.3% (inactive) | 109% (inactive) | 26.6% (inactive) | 82.1 | 109 | -2.86% (inactive) | -10% (inactive)
O=C(NC1CCCCCCC1)C1CCN(c2nc3ccccc3o2)CC1 | 106% (inactive) | 85.7% (inactive) | 92.2% (inactive) | -2.57% (inactive) | 94.7 | 92.2 | 7.2% (inactive) | 1.09% (inactive)
Cc1noc(C)c1C(=O)N1CCN(C(=O)c2sc3cc(Cl)ccc3c2Cl)CC1 | 103% (inactive) | 106% (inactive) | 89% (inactive) | 8.48% (inactive) | 80.5 | 89 | -5.14% (inactive) | -1.64% (inactive)
O=C(NCc1cccnc1)c1cccc(C(F)(F)F)c1 | 87% (inactive) | 109% (inactive) | 112% (inactive) | 16% (inactive) | 95.7 | 112 | -5.34% (inactive) | 6.55% (inactive)
CCOC(=O)C1CSC(CC(=O)Nc2ccc(Cl)cc2)C(=O)N1 (stereo not drawn) | 86% (inactive) | 111% (inactive) | 103% (inactive) | 11.6% (inactive) | 91.4 | 103 | 0% (inactive) | -3.64% (inactive)
O=C(Nc1ccccc1C(=O)O)c1cccc(NC(=O)c2ccc(Br)o2)c1 | 91% (inactive) | 80% (inactive) | 102% (inactive) | 7.51% (inactive) | 94.4 | 102 | -10.8% (inactive) | -1.82% (inactive)
Cc1ccc(C(C(=O)NC2CCCCC2)N(C(=O)c2csnn2)C2CCCC2)o1 (stereo not drawn) | 108% (inactive) | 101% (inactive) | 80.4% (inactive) | 1.01% (inactive) | 79.4 | 80.4 | -0.65% (inactive) | -2.46% (inactive)
CC(OC(=O)c1ccco1)C(=O)NCc1cccs1 (stereo not drawn) | 119% (inactive) | 90.3% (inactive) | 97.4% (inactive) | -5.53% (inactive) | 103 | 97.4 | -4.25% (inactive) | -4.55% (inactive)
CC1CN(S(=O)(=O)c2ccc(Cl)c(C(F)(F)F)c2)CC(C)O1 (stereo not drawn) | 68% (inactive) | 111% (inactive) | 100% (inactive) | 8.69% (inactive) | 91.8 | 100 | -9.32% (inactive) | 2% (inactive)
Cc1cc(C)n(C(=O)C23CC4CC(CC(C4)C2)C3)n1 | 106% (inactive) | 85.9% (inactive) | 99.3% (inactive) | 3.23% (inactive) | 96.1 | 99.3 | -8.36% (inactive) | -5.32% (inactive)
CCC(C)C(NC(=O)OC(C)(C)C)C(=O)NC(CC(C)C)C(N)=O (stereo not drawn) (Boc-Ile-Leu-NH2; configuration not given here) | 109% (inactive) | 114% (inactive) | 98.9% (inactive) | 9.78% (inactive) | 89.1 | 98.9 | -2.73% (inactive) | -1.8% (inactive)
COc1ccc(S(=O)(=O)Nc2ccccc2OC)cc1C | 107% (inactive) | 93.8% (inactive) | 83.1% (inactive) | -7.08% (inactive) | 90.2 | 83.1 | 0% (inactive) | 0.82% (inactive)
COc1cc(NC(=O)CSCc2cnn(-c3ccccc3)c2-n2cccc2)cc(OC)c1 | 103% (inactive) | 67.9% (inactive) | 80.6% (inactive) | 5.25% (inactive) | 75.3 | 80.6 | -4.46% (inactive) | -4.18% (inactive)
O=C(CN1CCN(c2ccc(F)cc2)CC1)OCc1ccccc1 | 95% (inactive) | 105% (inactive) | 92.6% (inactive) | 7.9% (inactive) | 84.7 | 92.6 | -4.4% (inactive) | 3.64% (inactive)
